From publication PMC3760280 (Structure (London, England : 1993), 2013)
Like-named read-outs stand apart in the source and are kept apart here. Blank lines part the entries; values can stand above or below the molecule they belong to. Square brackets hold non-standard residues; d marks the D form. Peptide text beside a SMILES is read from it. * marks the point of attachment. FITC = O=C1OC2(c3ccc(O)cc3Oc3cc(O)ccc32)c2ccc(NC(=S)*)cc21; pT = C[C@@H](OP(=O)(O)O)[C@H](N)C(=O)O; pS = N[C@@H](COP(=O)(O)O)C(=O)O

Experiments:
[1] = biological target: GST-TopBP1 BRCT5 (Homo sapiens, UniProt Q92547); experiment: Fluorescence polarization; assay type: binding
Summary of the method: (§1)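 Human TopBP1 GST fusions of BRCT4/5 (549–746) or BRCT5 (641–746), wild type or point mutants, were expressed in E. coli BL21-Gold and glutathione-affinity purified. Plates sat 15 min at room temperature, then FP was read at ex 485/em 538 nm. Kd was curve-fitted and averaged over ≥3 independent titrations.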

[2] = biological target: GST-TopBP1 BRCT4/5 (Homo sapiens, UniProt Q92547); experiment: Fluorescence polarization; assay type: binding
Summary of the method: as §1

[3] = biological target: GST-BRCT5 R681E/K682E (TopBP1) (Homo sapiens, UniProt Q92547, K682E/R681E); experiment: Fluorescence polarization; assay type: binding
Chain of GST-BRCT5 R681E/K682E (TopBP1) (Q92547 641-746 R681E/K682E): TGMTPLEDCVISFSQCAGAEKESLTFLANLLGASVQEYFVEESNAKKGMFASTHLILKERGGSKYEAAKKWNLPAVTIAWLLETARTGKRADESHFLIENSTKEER
Summary of the method: as §1

[4] = biological target: GST-BRCT5 K704A (TopBP1) (Homo sapiens, UniProt Q92547, K704A); experiment: Fluorescence polarization; assay type: binding
Chain of GST-BRCT5 K704A (TopBP1) (Q92547 641-746 K704A): as the sequence (Q92547 641-746 R681E/K682E) above, with E41R, E42K, K64A counted along it
Summary of the method: as §1

[5] = biological target: T1, FITC-labeled MDC1 SDT di-phospho-peptide with +2 Val to Asp, FITC-GFIDpSDpTDDEEE-NH2; experiment: fluorescence polarisation
T1 chain: GFIDSDTDDEEE

[6] = biological target: T2, FITC-labeled MDC1 consensus SDT di-phospho-peptide FITC-GFIDpSDpTDVEEE-NH2; experiment: fluorescence polarisation
T2 chain: GFIDSDTDVEEE

[7] = biological target: T3, FITC-labeled non-phosphorylated MDC1 consensus SDT peptide FITC-…-NH2; experiment: fluorescence polarisation
T3 chain: GFIDSDTDVEEE

[8] = biological target: T4, FITC-labeled pSer MDC1 consensus SDT peptide FITC-GFIDpSDTDVEEE-NH2; experiment: fluorescence polarisation
T4 chain: GFIDSDTDVEEE

[9] = biological target: T5, FITC-labeled pThr MDC1 consensus SDT peptide FITC-GFIDSDpTDVEEE-NH2; experiment: fluorescence polarisation
T5 chain: GFIDSDTDVEEE

[10] = biological target: T6, FITC-labeled MDC1 consensus SDT di-phospho-peptide FITC-GFIDpSDpTDVEEE-NH2; experiment: fluorescence polarisation
T6 peptide: {FITC}-GFID[pS]D[pT]DVEEE-NH2

Kd [1]: 24 ± 3 µM
Molecule: CC[C@H](C)[C@H](NC(=O)[C@H](Cc1ccccc1)NC(=O)CNC(=S)Nc1ccc2c(c1)C(=O)OC21c2ccc(O)cc2Oc2cc(O)ccc21)C(=O)N[C@@H](CC(=O)O)C(=O)N[C@@H](COP(=O)(O)O)C(=O)N[C@@H](CC(=O)O)C(=O)N[C@H](C(=O)N[C@@H](CC(=O)O)C(=O)N[C@@H](CC(=O)O)C(=O)N[C@@H](CCC(=O)O)C(=O)N[C@@H](CCC(=O)O)C(=O)N[C@@H](CCC(=O)O)C(N)=O)[C@@H](C)OP(=O)(O)O [FITC-GFIDpSDpTDDEEE-NH2] ({FITC}-GFID[pS]D[pT]DDEEE-NH2)

Kd [1]: 105 ± 9 µM
Molecule: CC[C@H](C)[C@H](NC(=O)[C@H](Cc1ccccc1)NC(=O)CNC(=S)Nc1ccc2c(c1)C(=O)OC21c2ccc(O)cc2Oc2cc(O)ccc21)C(=O)N[C@@H](CC(=O)O)C(=O)N[C@@H](COP(=O)(O)O)C(=O)N[C@@H](CC(=O)O)C(=O)N[C@H](C(=O)N[C@@H](CC(=O)O)C(=O)N[C@H](C(=O)N[C@@H](CCC(=O)O)C(=O)N[C@@H](CCC(=O)O)C(=O)N[C@@H](CCC(=O)O)C(N)=O)C(C)C)[C@@H](C)O [FITC-GFIDpSDTDVEEE-NH2] ({FITC}-GFID[pS]DTDVEEE-NH2)

Kd [1]: 310 ± 70 µM
Molecule: CC[C@H](C)[C@H](NC(=O)[C@H](Cc1ccccc1)NC(=O)CNC(=S)Nc1ccc2c(c1)C(=O)OC21c2ccc(O)cc2Oc2cc(O)ccc21)C(=O)N[C@@H](CC(=O)O)C(=O)N[C@@H](CO)C(=O)N[C@@H](CC(=O)O)C(=O)N[C@H](C(=O)N[C@@H](CC(=O)O)C(=O)N[C@H](C(=O)N[C@@H](CCC(=O)O)C(=O)N[C@@H](CCC(=O)O)C(=O)N[C@@H](CCC(=O)O)C(N)=O)C(C)C)[C@@H](C)O [FITC-GFIDSDTDVEEE-NH2] ({FITC}-GFIDSDTDVEEE-NH2)

Kd [1]: 98 ± 9 µM
Molecule: CC[C@H](C)[C@H](NC(=O)[C@H](Cc1ccccc1)NC(=O)CNC(=S)Nc1ccc2c(c1)C(=O)OC21c2ccc(O)cc2Oc2cc(O)ccc21)C(=O)N[C@@H](CC(=O)O)C(=O)N[C@@H](CO)C(=O)N[C@@H](CC(=O)O)C(=O)N[C@H](C(=O)N[C@@H](CC(=O)O)C(=O)N[C@H](C(=O)N[C@@H](CCC(=O)O)C(=O)N[C@@H](CCC(=O)O)C(=O)N[C@@H](CCC(=O)O)C(N)=O)C(C)C)[C@@H](C)OP(=O)(O)O [FITC-GFIDSDpTDVEEE-NH2] ({FITC}-GFIDSD[pT]DVEEE-NH2)

Kd [1]: 28 ± 4 µM
Kd [2]: 27 ± 4 µM
Kd [3]: 280 ± 60 µM
Kd [4]: 210 ± 50 µM
Molecule: CC[C@H](C)[C@H](NC(=O)[C@H](Cc1ccccc1)NC(=O)CNC(=S)Nc1ccc2c(c1)C(=O)OC21c2ccc(O)cc2Oc2cc(O)ccc21)C(=O)N[C@@H](CC(=O)O)C(=O)N[C@@H](COP(=O)(O)O)C(=O)N[C@@H](CC(=O)O)C(=O)N[C@H](C(=O)N[C@@H](CC(=O)O)C(=O)N[C@H](C(=O)N[C@@H](CCC(=O)O)C(=O)N[C@@H](CCC(=O)O)C(=O)N[C@@H](CCC(=O)O)C(N)=O)C(C)C)[C@@H](C)OP(=O)(O)O [FITC-GFIDpSDpTDVEEE-NH2] ({FITC}-GFID[pS]D[pT]DVEEE-NH2)

Kd [5]: 24 µM
Kd [6]: 28 µM
Kd [7]: 310 µM
Kd [8]: 105 µM
Kd [9]: 98 µM
B1: GST-TopBP1 BRCT5 (641-746), Q92547 641-746 (domain or fragment)
chain: TGMTPLEDCVISFSQCAGAEKESLTFLANLLGASVQEYFVRKSNAKKGMFASTHLILKERGGSKYEAAKKWNLPAVTIAWLLETARTGKRADESHFLIENSTKEER
modifications: not checked

Kd [10]: 27 ± 4 µM
B2: GST-TopBP1 BRCT4/5 (549-746) (domain or fragment)
chain: EEGLFSQKSFLVLGFSNENESNIANIIKENAGKIMSLLSRTVADYAVVPLLGCEVEATVGEVVTNTWLVTCIDYQTLFDPKSNPLFTPVPVMTGMTPLEDCVISFSQCAGAEKESLTFLANLLGASVQEYFVRKSNAKKGMFASTHLILKERGGSKYEAAKKWNLPAVTIAWLLETARTGKRADESHFLIENSTKEER
